# High-throughput results: PubChem BioAssay, several laboratories
# In the library only some 2.2% were active in any assay of this set; here they are far more common.
# Efflux pump inh – antifungal efflux pump inhibition, Nile Red retention | S. cerevisiae Candida pump triplex | inhibition, % at 10 µM | hit rate 0.44% among 330,000;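 active means plate passing quality check with inhibition over a set limit, or well fluorescence over plate mean plus 4 SD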;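 further: Nile Red retained in pooled yeast measured as flow cytometry median fluorescence; 0% = buffer negative control and 100% = Enniatin B positive control; higher means more Nile Red kept so more efflux inhibition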
# PolyA inh – inhibitors of polyadenylation in S. cerevisiae; activity score, % at 12 µM; S. cerevisiae SKY197-pL101 polyadenylation reporter, beta-gal luminescence; efflux-impaired pdr1/pdr3 knockout yeast; score 100 = 6 SD above DMSO; hit rate 0.02% among 300,000;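 active means lowest replicate activity score at least 50, where 100 means six control SD above control mean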;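 further: yeast exposed to compound for 9 h at 30 °C; higher score means more reporter readthrough which indicates perturbed polyadenylation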
# T cruzi inh – blocks replication of Trypanosoma cruzi. T. cruzi beta-gal in NIH3T3, luminescence, 90 h. inhibition, % (concentration not given with the values). hit rate 1.4% among 300,000. AID 1885;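 active means mean inhibition across valid replicates above about 55%, limit read from the data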;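 further: signal also drops with host cell toxicity which is not excluded here; 0% = plate median of DMSO wells and 100% = zero luminescence signal; higher percent means less beta-gal luminescence so fewer parasites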
#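 System: NIH/3T3 fibroblasts plus reporter T. cruzi. Medium: DMEM plus 2% FBS. Probe or stimulus: 5000 reporter trypomastigotes per well. Compound: single 50 nL compound addition per well in DMSO. Incubation: co-culture of at least 90 h after 3 h attachment. Detection: GalScreen β-gal luminescence, detergent lysis, 60 min. Evaluation: parasite load inhibition, %.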
# HDAC3 inh – inhibitors of human histone deacetylase 3. hit rate 0.15% among 320,000. O15379. inhibition, % at 8.3 µM. recombinant HDAC3, fluorogenic peptide/trypsin coupled, fluorescence; in the data active means inhibition above about 26%, passing the limit was not always enough
# Target sequence (O15379 whole entry, looked up): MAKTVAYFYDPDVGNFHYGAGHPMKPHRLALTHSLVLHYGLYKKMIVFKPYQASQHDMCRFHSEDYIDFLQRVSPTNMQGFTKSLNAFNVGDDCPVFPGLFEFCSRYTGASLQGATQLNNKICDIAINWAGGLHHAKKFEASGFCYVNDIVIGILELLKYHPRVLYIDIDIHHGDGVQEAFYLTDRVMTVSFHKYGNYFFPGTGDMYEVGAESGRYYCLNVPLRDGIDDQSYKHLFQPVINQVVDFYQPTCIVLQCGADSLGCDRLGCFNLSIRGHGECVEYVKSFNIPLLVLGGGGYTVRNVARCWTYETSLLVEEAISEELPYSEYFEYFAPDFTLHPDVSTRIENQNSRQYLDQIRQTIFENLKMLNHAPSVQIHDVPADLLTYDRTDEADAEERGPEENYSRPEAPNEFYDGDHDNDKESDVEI
# AI-2 QS modul – Vibrio harveyi AI-2 quorum sensing modulation. Vibrio harveyi JMH597 AI-2 luminescence/OD600 ratio, 9 h; hits give low values; strain lacks LuxN and CqsS sensors; 0 = neutral-control median. activity change, % at 7.5 µM. hit rate 0.4% among 300,000; in the data active means activity change below about -75%, passing the limit was not always enough;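 further: luminescence divided by OD600 gain over 9 h not by final OD600 alone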
# Active calls of the source: *; ? = inconclusive; nt = no result shown; + = active, no number; ! = not active in a repeat.
SMILES,Efflux pump inh,PolyA inh,T cruzi inh,HDAC3 inh,AI-2 QS modul
Fc1cccc(NCCc2c[nH]c3ccccc23)n1,0.5,-12.4,-4.5,12.4,2.1
CCN1/C(=C/C=C/c2oc3ccc(-c4ccccc4)cc3[n+]2CC)Oc2ccc(-c3ccccc3)cc21,+,-8.3,89.8*,0.8,-1.2
O=C(NCc1ccccc1)c1ccc(C(=O)N(C2CCCCC2)C2CCCCC2)cc1,0.2,-0.8,60.7*,?,44.3
O=C(COC(=O)Cc1c[nH]c2ccccc12)Nc1cc(S(=O)(=O)N2CCOCC2)ccc1Cl,-0.1,nt,nt,2.7,nt
COc1ccccc1C1CCN(Cc2ccccc2)CC1,-0.1,-7.2,20.8,-9.1,15.1
CCCNC1=CC(=O)CC(C)(C)C1,0.4,12.5,8.5,0.5,-0.1
O=C(O)c1ccc(S(=O)(=O)NCC2CCCO2)cc1 (stereo not drawn),0.0,-0.8,-1.3,0.6,15.1
CSc1ccccc1OCc1cc(C(=O)NC(C)c2cnn(C)c2)no1 (stereo not drawn),-0.1,1.7,-5.0,3.8,-32.7
CCCN(CC(=O)Nc1ccccc1C)C(=O)COc1c(C)cccc1C,0.7,nt,nt,-1.2,nt
CCOC(=O)c1ccc(NC(=S)N(Cc2cccnc2)Cc2ccco2)cc1,0.0,9.4,55.4*,1.1,-8.8
O=C(NCc1ccc2c(c1)OCO2)Nc1ccc(Cl)cc1,-2.2,9.4,-7.3,-4.5,-61.4
COc1ccc(C(=O)C2CCCN(Cc3ccc(C#CCCO)cc3)C2)cc1F (stereo not drawn),0.0,12.8,58.9*,?,12.4
COc1ccc(COC(=O)c2ccc(S(=O)(=O)N3CCCCC3)cc2)cc1OC,0.3,nt,nt,-7.6,nt
O=C(NC1CCN(Cc2ccccc2)CC1)c1ccc(Cn2c(=S)[nH]c3ccc(N4CCOCC4)cc3c2=O)cc1,0.2,-2.8,60.3*,-2.7,44.2
Cc1ccc(CSc2ccc(-c3ccco3)nn2)cc1,-0.7,-8.4,4.6,-0.8,-86.5*
CC(NC(=O)CN1C(=O)NC(Cc2ccccc2)(Cc2ccccc2)C1=O)C12CC3CC(CC(C3)C1)C2 (stereo not drawn),-0.1,7.8,61.3*,19.2,12.4
Cc1cc(C(=O)CCl)c(C)n1CCc1ccc(F)cc1,-0.1,-21.0,72.6*,6.5,7.6
COc1cccc(CC2(CO)CCCN(C/C=C/c3ccccc3OC)C2)c1 (stereo not drawn),-0.2,15.7,62.5*,-4.8,21.0
CCOc1ccc(NC(=O)CCn2c(=O)[nH]c3ccsc3c2=O)cc1,0.1,20.3,-7.1,16.1,10.3
CC(C)CC(=O)NC(c1cccs1)c1ccc2cccnc2c1O (stereo not drawn),0.0,-12.0,60.2*,-2.5,-54.9
O=C(C[n+]1ccccc1)N/N=C/c1ccc(Cl)c(Cl)c1,-0.1,1.1,-13.3,0.5,25.6
O=C(CCl)c1ccc2c(c1)CCN2C(=O)C1CC1,0.4,-13.6,19.0,-1.7,18.7
O=C(c1ccc(Cn2cc([N+](=O)[O-])cn2)o1)N1CCCCCC1,-2.2,-10.4,3.5,3.2,9.9
COc1ccc2ccccc2c1C1CC(=O)N2CN(Cc3ccco3)CSC2=C1C#N (stereo not drawn),-0.1,-5.8,11.5,44.4*,23.5
O=C(NNC(=O)c1cc2cc(Br)ccc2oc1=O)c1ccc(O)cc1,0.1,-14.4,3.6,4.9,1.3
SMILES,Efflux pump inh,PolyA inh,T cruzi inh,HDAC3 inh,AI-2 QS modul
CC(C(=O)Nc1ccccc1C(=O)O)n1c(C(F)(F)F)nc2ccccc21 (stereo not drawn),0.0,7.9,71.0*,?,13.9
CC(C)(C)c1ccc(C(=O)Nc2ccc(NC(=O)C(=O)O)cc2)o1,-0.1,10.7,5.9,-0.6,20.2
CN(CCOc1ccc(Br)cc1)CC(O)c1ccccc1 (stereo not drawn),5.3*,4.1,70.1*,2.4,24.1
CC1Oc2cc3oc4c(O)c(O)ccc4c(=O)c3c(O)c2C1(C)C (stereo not drawn),0.0,-21.0,-6.0,9.5,215.5
O=C(Nc1ccc(Cl)cc1)C1C2C=CC3(O2)C1C(=O)N(CCCN1CCCCC1)C3C(=O)NC1CCCCC1 (stereo not drawn),-0.3,-1.0,18.5,-2.3,nt
COC(=O)c1ccc(COc2ccc(/C=N/NC(N)=S)cc2)o1,-0.2,4.5,54.8*,8.5,-19.2
CN(C)S(=O)(=O)c1ccc(C(=O)OCC2CCCO2)cc1 (stereo not drawn),0.1,12.5,-14.5,2.2,-76.9*
Cn1nc(C(C)(C)C)c([N+](=O)[O-])c1C(=O)NC1CCCCC1,-0.1,1.6,-12.5,-0.2,18.8
